Source: PubChem
Shown are actives, neighbours in structure and some others; about 3.7% of the full set was active somewhere.
NPY-Y1 antag = blocks the human neuropeptide Y Y1 receptor; P25929; HEK293-CNG Y1 cells, membrane potential fluorescence; NPY at EC95, then isoproterenol; inhibition, % at 3.6 µM; 200,000 compounds, 1% hits; AID 1040;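 active = inhibition above the campaign mean inhibition of all tested compounds plus 3 SD, cut at about 20% in these data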
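Test system: HEK293 cells co-expressing NPY Y1 receptor and cyclic-nucleotide gated channel; Also added: NPY (25 nM), isoproterenol (1 µM), Ro 20-1724 (25 µM); Compound dosing: one concentration, 3.6 µM, in 0.4% DMSO; Timing: dye 3 h, compound 60 min room temperature, stimulation 45 min; Technique: Membrane-potential fluorescent dye readout.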
Furin inh = human furin inhibition. 220,000 compounds, 0.061% hits. P09958. purified furin, fluorogenic substrate cleavage. inhibition, % at 20 µM or 30 µM. AID 463115; in the data active = inhibition above about 25%
Cl transport mod = modulates chloride dependent transport by human KCC2; B-score of Tl+ flux slope (higher = more flux/activation; lower = inhibition) at 10 µM; AID 1456; KCC2 cells, thallium flux FluoZin-2 fluorescence; 190,000 compounds, 2.2% hits;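 active = thallium flux slope and its plate-corrected score both differing from the plate sample mean at a set confidence after two filtering rounds, in either direction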;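 note: slope of fluorescence scaled to starting intensity during 10 to 20 s after thallium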
NPY-Y2 antag = blocks the human neuropeptide Y Y2 receptor. P49146. NPY-Y2 expressing cells, antagonist mode. inhibition, % at 2.7 µM. 140,000 compounds, 0.99% hits. AID 793; in the data active = inhibition above about 17%
Target sequence (P49146 whole entry, looked up): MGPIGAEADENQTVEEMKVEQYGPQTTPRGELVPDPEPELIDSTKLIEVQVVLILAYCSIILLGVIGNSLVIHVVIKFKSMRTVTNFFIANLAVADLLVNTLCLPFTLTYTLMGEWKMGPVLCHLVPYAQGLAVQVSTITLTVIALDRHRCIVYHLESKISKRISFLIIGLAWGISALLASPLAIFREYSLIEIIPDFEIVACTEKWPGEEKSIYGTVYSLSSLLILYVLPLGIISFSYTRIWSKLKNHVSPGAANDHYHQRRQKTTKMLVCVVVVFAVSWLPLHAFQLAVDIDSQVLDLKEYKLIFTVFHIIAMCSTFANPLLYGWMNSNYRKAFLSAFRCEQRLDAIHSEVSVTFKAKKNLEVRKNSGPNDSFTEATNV
NPY1 pot ag = potentiators or agonists of human neuropeptide Y receptor Y1. P25929. NPY-Y1 expressing cells, potentiator/agonist activation. activation, % at 3.6 µM. 220,000 compounds, 0.37% hits. AID 1304; in the data active = activation above about 33%, passing the limit was not always enough;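 note: cells stimulated with NPY at EC10 then isoproterenol at EC100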
NPY-Y2 PAM-ag = potentiates or activates human NPY-Y2 receptor. P49146. cells expressing NPY-Y2, potentiator/agonist read-out. activation, % at 3.6 µM. 220,000 compounds, 0.45% hits. AID 1359; in the data active = activation above about 27%;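 note: cells stimulated with NPY near EC25 plus isoproterenol at EC100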
Of the large screens only hits and unclear results are named; the others gave an inactive call.

Cc1cc(OCC(F)(F)C(F)(F)C(F)(F)C(F)(F)C(F)(F)C(F)F)nc(N)n1	NPY1 pot ag 62, NPY-Y2 PAM-ag 38
COC(=O)C1=NN(C(=O)c2cccc(Br)c2)C(O)(c2ccc(Cl)cc2)C1 (configuration not stated)	Cl transport mod 92 (no result: NPY-Y2 antag)
Cc1[nH]n(-c2ccc(Cl)cc2)c(=O)c1/C=N/c1nnc(-c2ccccc2)s1	Cl transport mod 45
COc1ccc(Cn2c(=S)[nH]c3cc(OC)c(OC)cc3c2=O)cc1	none (no result: NPY-Y2 antag)
COc1ccc(-c2cc(C(=O)Nc3nc4c(C)cccc4s3)c3ccccc3n2)cc1OC	NPY-Y1 antag 47, NPY-Y2 antag 45
CCOC(=O)CN(C(=O)CSc1nnc(COc2ccc(OC)cc2)n1C)c1ccccc1	NPY1 pot ag 112.5, NPY-Y2 PAM-ag 103.4
CCOc1ccc(N2C(=O)CN(O)C=C3N=c4ccccc4=C32)cc1	none (no result: NPY-Y2 antag)
CC(CCc1ccccc1)NCC(O)COc1ccccc1 (configuration not stated)	NPY1 pot ag 104, NPY-Y2 PAM-ag 100 (no result: NPY-Y2 antag)
O=C(O)CCSc1nnc(-c2ccc3c(c2)OCO3)o1	none
CC1(C)CC(=O)C(C=Nc2cccc(/N=C/C3=C(O)CC(C)(C)CC3=O)n2)=C(O)C1	none
CCC(C)(C(=O)NC1CCCC1)N(Cc1cccs1)C(=O)Cc1cccs1 (configuration not stated)	NPY-Y1 antag 37, NPY-Y2 antag 38 (no result: Cl transport mod)
COc1ccc(OCC(O)Cn2c(=N)n(Cc3ccccc3)c3ccccc32)cc1 (configuration not stated)	NPY-Y1 antag 33, NPY-Y2 antag 32
CC(C)N(Cc1ccccc1)C(=S)NC(=O)C1(C)CC1(Cl)Cl (configuration not stated)	Cl transport mod 85 (no result: NPY-Y2 antag)
Cc1ccc(N=Nc2ccc(O)c3ncccc23)cc1	Cl transport mod 11.2
O=C(NCc1ccco1)c1ccc(CNc2c(N3CCCCC3)c(=O)c2=O)cc1	none
O=C1OCc2ccc(NS(=O)(=O)c3ccc(C(F)(F)F)cc3)cc21	none (no result: NPY-Y1 antag, NPY-Y2 antag)
Nc1c(C(O)(C(F)(F)F)C(F)(F)F)cc(C(O)(C(F)(F)F)C(F)(F)F)c2ccccc12	NPY1 pot ag 48, NPY-Y2 PAM-ag 77
C/C(=N\NC(N)=S)c1ccc2c(c1)OCCO2	none (no result: NPY-Y1 antag, NPY-Y2 antag)
C=CCc1cccc2cc(C(=O)Nc3cccc(C(=O)O)c3)c(=O)oc12	none (no result: NPY-Y1 antag, NPY-Y2 antag)
CN1CCN(NC(=O)c2ccc(Cl)cc2Cl)CC1	none
COc1ccc(Cn2c(=S)[nH]c3ccsc3c2=O)cc1	Cl transport mod 26
NC(=O)CSc1nnc(-c2ccccn2)n1Cc1ccco1	none (no result: NPY-Y1 antag, NPY-Y2 antag)
O=C(NC(=S)Nc1ccc(N2CCOCC2)cc1)c1ccco1	Cl transport mod 11
Cc1cccc(OCC(O)Cn2c(=N)n(CCN3CCCCC3)c3ccccc32)c1 (configuration not stated)	NPY-Y1 antag 57, NPY-Y2 antag 84 (no result: Cl transport mod)
CCCCN(CCCC)CC(O)COc1ccccc1Br (configuration not stated)	NPY-Y1 antag 39.6, NPY-Y2 antag 25.9
CCc1nc2sccc2c(=O)[nH]1	none (no result: NPY-Y2 antag)
CC1=N/C(=C/c2cccnc2)C(=O)O1	none (no result: NPY-Y2 antag)
O=C(NN1CCCCC1)c1ccc(COc2ccc(Cl)cc2)cc1	none (no result: NPY-Y2 antag)
COc1cccc(-c2[nH]nc3c2C(c2ccc(C)o2)C(C#N)=C(N)O3)c1 (configuration not stated)	NPY-Y1 antag 29, NPY-Y2 antag 21
O=C(CN1CC(=O)Nc2ccccc21)NCCc1ccc(Cl)cc1Cl	none (no result: NPY-Y2 antag)
CN1CCN(c2nc(-c3ccco3)cc(C(F)(F)F)n2)CC1	none (no result: Cl transport mod)
CCC(C)(C(=O)NC1CCCCC1)N(CC1CCCO1)C(=O)Cc1cccs1 (configuration not stated)	NPY-Y1 antag 21 (no result: NPY-Y2 antag)
CCN(CC)CCNC(=O)C1CCC(=O)N1CCc1ccccc1 (configuration not stated)	none (no result: Cl transport mod)
COc1ccccc1N1CCN(S(=O)(=O)c2ccc(Cl)s2)CC1	none (no result: Cl transport mod)
O=c1c2cc(Cl)ccc2[nH]c(=S)n1Cc1ccco1	Cl transport mod 20
S=c1[nH]c(-c2ccc(Cl)cc2)cs1	Cl transport mod 55 (no result: NPY-Y2 antag)
COc1ccc(C)cc1NC(=O)C1CC(=O)N(Cc2ccco2)C1 (configuration not stated)	none
CCOc1cc(/C=N/NC(=O)c2cc(-c3cccnc3)nc3ccccc23)ccc1O	none (no result: NPY-Y2 antag)
CN(C)C(=S)SCCn1c(N)nc(N(C)C)nc1=O	none (no result: NPY-Y1 antag, NPY-Y2 antag)
COc1nc(C)ccc1-c1noc(-c2ccccn2)n1	Furin inh 28.5
COc1ccccc1NC(=O)c1cc2cc(Br)ccc2cc1O	NPY1 pot ag 96, NPY-Y2 PAM-ag 86 (no result: NPY-Y1 antag, NPY-Y2 antag)
